{
  "source": "ChEMBL document CHEMBL4190227",
  "about": "“Syntheses, toxicities and anti-inflammation of H2S-donors based on non-steroidal anti-inflammatory drugs” (Eur J Med Chem, 2017)",
  "key": {"Danio rerio [1]": {"species": "Danio rerio", "assay": "Toxicity in AB zebrafish embryo assessed as rate of embryo malformation at 20 uM measured at 96 hrs post fertilization by stereoscopic dissecting light microscopic analysis relative to DMF", "assay_type": "organism-based", "settings": "in vivo", "procedure,_shortened": "(§1)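 AB embryos exposed from 4 hpf through 96 hpf to compound or DMF vehicle (1:1000); malformations scored at 96 hpf under stereoscopic dissecting microscope; 100 embryos per group in three replicates; three independent experiments, mean ± SD.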"}, "Danio rerio [2]": {"species": "Danio rerio", "assay": "Toxicity in AB zebrafish embryo assessed as vitelline cyst at 0.5 uM measured at 96 hrs post fertilization by stereoscopic dissecting light microscopic analysis", "assay_type": "organism-based", "settings": "in vivo", "procedure,_shortened": "as §1"}, "Danio rerio [3]": {"species": "Danio rerio", "assay": "Toxicity in AB zebrafish embryo assessed as increase in embryo malformation measured at 96 hrs post fertilization by stereoscopic dissecting light microscopic analysis", "assay_type": "organism-based", "settings": "in vivo", "procedure,_shortened": "as §1"}, "Danio rerio [4]": {"species": "Danio rerio", "assay": "Toxicity in AB zebrafish embryo assessed as bent spine at 0.5 uM measured at 96 hrs post fertilization by stereoscopic dissecting light microscopic analysis", "assay_type": "organism-based", "settings": "in vivo", "procedure,_shortened": "as §1"}, "Danio rerio [5]": {"system": "Danio rerio", "assay": "Toxicity in AB zebrafish embryo assessed as pericardial edema at 0.5 uM measured at 96 hrs post fertilization by stereoscopic dissecting light microscopic analysis", "assay_type": "organism-based", "settings": "in vivo", "procedure,_shortened": "as §1"}, "[6]": {"assay": "Toxicity in AB zebrafish embryo assessed as percentage of embryos alive at 10 uM measured at 120 hrs post fertilization by dissecting light microscopic analysis relative to DMF", "assay_type": "organism-based, Danio rerio", "settings": "read-out: Activity", "procedure,_shortened": "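Wild-type AB zebrafish embryos, collected within 1 h of lights-on and washed in E3 medium, were exposed one embryo per well in 200 μL test solution, with plates sealed against evaporation. There were 100 embryos per group, split into three replicate groups. Mortality was recorded at 24–168 hpf. DMF vehicle (1:1000) served as control. Results are mean ± SD of three replicates.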"}, "RAW264.7 [7]": {"system": "RAW264.7", "assay": "Antiinflammatory activity in mouse RAW264.7 cells assessed as increase in LPS-induced IL10 levels at 100 uM incubated for 24 hrs post LPS induction by ELISA relative to control", "assay_type": "functional", "procedure,_shortened": "(§2)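 LPS (1 μg/mL) for 4 h, then compound at 10, 50, 100 μM for 24 h; cells lysed in RIPA, spun 12,000×g 10 min, protein normalised by BCA to 0.1 mg/mL; target (TNF-α, HO-1, IL-10 or COX-2) quantified by sandwich ELISA kit with mouse-specific polyclonal antibodies; four independent experiments.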"}, "RAW264.7 [8]": {"system": "RAW264.7", "assay": "Antiinflammatory activity in mouse RAW264.7 cells assessed as LPS-induced TNFalpha levels at 100 uM incubated for 24 hrs post LPS induction by ELISA relative to control", "assay_type": "functional", "procedure,_shortened": "as §2"}, "Danio rerio [9]": {"species": "Danio rerio", "assay": "Toxicity in AB zebrafish embryo assessed as embryonic spontaneous movement frequencies per minute at 10 uM measured at 24 hrs post fertilization by stereoscopic dissecting light microscopic analysis (reference value: 15.9 /min)", "assay_type": "organism-based", "settings": "in vivo", "procedure,_shortened": "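AB embryos exposed from 4 to 24 hpf to compound (0.5–20 μM) or DMF vehicle (1:1000); ten embryos per group chosen randomly; spontaneous movement recorded under stereoscopic dissecting microscope, frequency per min counted at 24 hpf; three independent experiments, mean ± SD.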"}, "[10]": {"biological_target": "T1, Nitric oxide synthase, inducible (Mus musculus) (UniProt P29477)", "T1 sequence (whole entry)": "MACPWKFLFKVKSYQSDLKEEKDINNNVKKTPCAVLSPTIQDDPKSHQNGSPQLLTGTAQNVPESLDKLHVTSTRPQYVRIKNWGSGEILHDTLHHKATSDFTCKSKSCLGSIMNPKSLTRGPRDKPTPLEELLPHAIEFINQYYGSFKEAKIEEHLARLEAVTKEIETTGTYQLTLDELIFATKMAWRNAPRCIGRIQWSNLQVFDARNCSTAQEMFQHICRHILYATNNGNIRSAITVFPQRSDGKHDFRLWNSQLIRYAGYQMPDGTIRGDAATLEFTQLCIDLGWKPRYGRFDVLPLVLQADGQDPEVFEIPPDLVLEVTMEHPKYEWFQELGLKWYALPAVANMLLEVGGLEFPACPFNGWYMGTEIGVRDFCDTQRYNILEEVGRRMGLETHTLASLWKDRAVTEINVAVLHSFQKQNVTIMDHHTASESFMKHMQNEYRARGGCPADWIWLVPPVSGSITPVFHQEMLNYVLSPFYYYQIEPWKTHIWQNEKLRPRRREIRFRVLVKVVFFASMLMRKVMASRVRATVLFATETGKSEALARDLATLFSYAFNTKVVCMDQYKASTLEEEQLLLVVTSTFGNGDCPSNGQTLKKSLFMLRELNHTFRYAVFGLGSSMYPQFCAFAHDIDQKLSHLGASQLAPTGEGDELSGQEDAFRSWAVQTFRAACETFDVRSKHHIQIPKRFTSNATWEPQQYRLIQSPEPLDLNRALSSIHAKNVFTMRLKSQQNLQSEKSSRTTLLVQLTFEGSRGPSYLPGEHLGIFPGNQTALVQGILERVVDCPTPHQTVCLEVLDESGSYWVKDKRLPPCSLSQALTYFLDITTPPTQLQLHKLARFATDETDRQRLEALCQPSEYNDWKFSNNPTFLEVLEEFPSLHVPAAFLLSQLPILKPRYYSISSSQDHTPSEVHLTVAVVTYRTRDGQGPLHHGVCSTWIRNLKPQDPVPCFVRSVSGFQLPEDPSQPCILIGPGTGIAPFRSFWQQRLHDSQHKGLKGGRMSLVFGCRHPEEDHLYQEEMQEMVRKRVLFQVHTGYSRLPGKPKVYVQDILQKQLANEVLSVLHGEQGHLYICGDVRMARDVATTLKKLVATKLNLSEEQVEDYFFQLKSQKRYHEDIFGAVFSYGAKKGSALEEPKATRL", "assay": "Inhibition of iNOS in mouse RAW264.7 cells assessed as reduction in LPS-induced NO production at 50 uM administered for 24 hrs post LPS induction by Griess method relative to control", "assay_type": "cell-based", "procedure,_shortened": "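RAW264.7 cells stimulated with LPS 1 μg/mL for 4 h, then compound (10, 50, 100 μM) for 24 h; culture medium reacted with Griess reagents I and II, absorbance 570 nm; nitrite from sodium nitrite standard curve (0–100 μM in medium); four independent experiments, mean ± SD.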"}, "RAW264.7 [11]": {"system": "RAW264.7", "assay": "Antiinflammatory activity in mouse RAW264.7 cells assessed as increase in IL10 levels at 100 uM measured after 24 hrs in absence of LPS by ELISA relative to control", "assay_type": "functional", "procedure,_shortened": "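Macrophages exposed 24 h to 10, 50, 100 μM without LPS; lysates (RIPA, 12,000×g spin) normalised by BCA to 0.1 mg/mL protein; IL-10 measured by mouse-specific sandwich ELISA kit; four independent experiments, mean ± SD.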"}},
  "data": [
    {"compound": "CC(C)Cc1ccc(C(C)C(=O)Oc2ccc(C(N)=S)cc2)cc1", "note": "(stereo unspecified)", "values": [
      {"measurement": "Activity", "setting": "Danio rerio [1]", "value": 5, "unit": "%"},
      {"measurement": "Activity", "setting": "Danio rerio [2]", "value": "Toxic"},
      {"measurement": "Activity", "setting": "Danio rerio [3]", "value": "Dose-dependent effect"},
      {"measurement": "Activity", "setting": "Danio rerio [4]", "value": "Toxic"},
      {"measurement": "Activity", "setting": "Danio rerio [5]", "value": "Toxic"}
    ]},
    {"compound": "CC(=O)Nc1ccc(OC(=O)CCCCC2CCSS2)cc1", "note": "(stereo unspecified)", "values": [
      {"measurement": "survival at 120 h, 10 µM", "setting": "[6]", "value": 51, "unit": "%"},
      {"measurement": "fold change (FC)", "setting": "RAW264.7 [7]", "value": 3},
      {"measurement": "Activity", "setting": "RAW264.7 [8]", "value": 50, "unit": "%"},
      {"measurement": "Activity", "setting": "Danio rerio [9]", "value": 13.5, "unit": "min⁻¹"},
      {"measurement": "inhibition", "setting": "[10]", "value": 60, "unit": "%"},
      {"measurement": "fold change (FC)", "setting": "RAW264.7 [11]", "value": 3}
    ]}
  ]
}
